Source: ChEMBL document CHEMBL3045143, “Role of exogenously supplied ferulic and p-coumaric acids in mimicking the mode of action of acetolactate synthase inhibiting herbicides” (J Agric Food Chem, 2011)
Calls of active or inactive are those of the source.

Legend:
Root [1] = assay: Induction of PAL activity in Pisum sativum (pea) roots at 69 uM added to nutrient medium measured 5 to 15 days post onset of compound treatment; type: functional; conditions: Lathyrus oleraceus
Method in brief: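 Roots were taken from 12-day-old pea plants (cv. Snap Sugar Boys) treated via nutrient solution, renewed every 3 days at pH 6–7. For PAL activity, extracts were not filtered on Sephadex G-25. Reaction ran 1 h at 37 °C, then HCl was added and the mixture was centrifuged at 5000g for 5 min.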

Root [2] = assay: Induction of ferulic acid accumulation in Pisum sativum (pea) roots at 69 uM added to nutrient medium measured 5 to 15 days post onset of compound treatment by HPLC method; type: functional; conditions: Lathyrus oleraceus
Method in brief: (§1)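 Compound was added to the nutrient solution of 12-day-old pea plants (cv. Snap Sugar Boys), renewed every 3 days at pH 6–7. Leaves or roots were sampled at 0, 1, 3, 7, 10 and 15 days. Values are mean ± standard error, n = 5 single plants. One-way ANOVA with Fisher test versus untreated controls on each day, p < 0.05.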

Root [3] = assay: Induction of DAHPS enzyme expression in Pisum sativum (pea) roots at 69 uM added to nutrient medium measured 5 to 15 days post onset of compound treatment by immunoblot; type: functional; conditions: Lathyrus oleraceus
Method in brief: (§2)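 Roots were taken from pea plants (cv. Snap Sugar Boys) treated via nutrient solution from 12 days old, with the solution renewed every 3 days. Samples were taken at days 3, 7, 10 and 15.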

Root [4] = assay: Induction of p-coumaric acid accumulation in Pisum sativum (pea) roots at 69 uM added to nutrient medium measured 5 to 15 days post onset of compound treatment by HPLC method; type: functional; conditions: Lathyrus oleraceus; method in brief: as §1
Pisum sativum [5] = assay: Growth inhibition in Pisum sativum (pea) at 69 uM added to nutrient medium measured 22 to 23 days post onset of compound treatment; type: functional, organism-based; conditions: Lathyrus oleraceus
Method in brief: (§3)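 Pea (cv. Snap Sugar Boys) grown hydroponically. Compound added to the nutrient solution at 12 days old. Solution was renewed every 3 days, with pH held between 6 and 7. Plants were followed over the treatment period.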

Leaf [6] = assay: Induction of p-coumaric acid accumulation in Pisum sativum (pea) leaves at 69 uM added to nutrient medium measured 5 to 15 days post onset of compound treatment by HPLC method; type: functional; conditions: Lathyrus oleraceus; method in brief: as §1
Leaf [7] = assay: Induction of caffeic acid accumulation in Pisum sativum (pea) leaves at 69 uM added to nutrient medium measured 5 to 15 days post onset of compound treatment by HPLC method; type: functional; conditions: Lathyrus oleraceus; method in brief: as §1
Leaf [8] = assay: Induction of ferulic acid accumulation in Pisum sativum (pea) leaves at 69 uM added to nutrient medium measured 5 to 15 days post onset of compound treatment by HPLC method; type: functional; conditions: Lathyrus oleraceus; method in brief: as §1
Root [9] = assay: Increase in lignin content in Pisum sativum (pea) roots at 69 uM added to nutrient medium measured 10 days post onset of compound treatment; type: functional; conditions: Lathyrus oleraceus
Method in brief: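 Compound was added to the nutrient solution of 12-day-old pea plants (cv. Snap Sugar Boys). Solution was renewed every 3 days at pH 6–7. Lignin was measured in roots from plants sampled on set days up to day 15.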

Leaf [10] = assay: Induction of sinapic acid accumulation in Pisum sativum (pea) leaves at 69 uM added to nutrient medium measured 5 to 15 days post onset of compound treatment by HPLC method; type: functional; conditions: Lathyrus oleraceus; method in brief: as §1
Root [11] = assay: Induction of caffeic acid accumulation in Pisum sativum (pea) roots at 69 uM added to nutrient medium measured 5 to 15 days post onset of compound treatment by HPLC method; type: functional; conditions: Lathyrus oleraceus; method in brief: as §1
Root [12] = assay: Reduction in sinapic acid accumulation in Pisum sativum (pea) roots at 69 uM added to nutrient medium measured 3 to 10 days post onset of compound treatment by HPLC method; type: functional; conditions: Lathyrus oleraceus; method in brief: as §1
Leaf [13] = assay: Induction of ferulic acid accumulation in Pisum sativum (pea) leaves at 28 nM added to nutrient medium measured 5 to 15 days post onset of compound treatment by HPLC method; type: functional; conditions: Lathyrus oleraceus; method in brief: as §1
Root [14] = assay: Induction of caffeic acid accumulation in Pisum sativum (pea) roots at 28 nM added to nutrient medium measured 5 to 15 days post onset of compound treatment by HPLC method; type: functional; conditions: Lathyrus oleraceus; method in brief: as §1
Root [15] = assay: Induction of ferulic acid accumulation in Pisum sativum (pea) roots at 28 nM added to nutrient medium measured 5 to 15 days post onset of compound treatment by HPLC method; type: functional; conditions: Lathyrus oleraceus; method in brief: as §1
Root [16] = assay: Reduction in sinapic acid accumulation in Pisum sativum (pea) roots at 28 nM added to nutrient medium measured 3 to 10 days post onset of compound treatment by HPLC method; type: functional; conditions: Lathyrus oleraceus; method in brief: as §1
Root [17] = assay: Induction of DAHPS enzyme expression in Pisum sativum (pea) roots at 28 nM added to nutrient medium measured 5 to 15 days post onset of compound treatment by immunoblot; type: functional; conditions: Lathyrus oleraceus; method in brief: as §2
Leaf [18] = assay: Induction of p-coumaric acid accumulation in Pisum sativum (pea) leaves at 28 nM added to nutrient medium measured 5 to 15 days post onset of compound treatment by HPLC method; type: functional; conditions: Lathyrus oleraceus; method in brief: as §1
Leaf [19] = assay: Induction of sinapic acid accumulation in Pisum sativum (pea) leaves at 28 nM added to nutrient medium measured 5 to 15 days post onset of compound treatment by HPLC method; type: functional; conditions: Lathyrus oleraceus; method in brief: as §1
Pisum sativum [20] = assay: Growth inhibition in Pisum sativum (pea) at 28 nM added to nutrient medium measured 22 to 23 days post onset of compound treatment; type: functional, organism-based; conditions: Lathyrus oleraceus; method in brief: as §3
Root [21] = assay: Induction of p-coumaric acid accumulation in Pisum sativum (pea) roots at 28 nM added to nutrient medium measured 5 to 15 days post onset of compound treatment by HPLC method; type: functional; conditions: Lathyrus oleraceus; method in brief: as §1
Leaf [22] = assay: Induction of caffeic acid accumulation in Pisum sativum (pea) leaves at 28 nM added to nutrient medium measured 5 to 15 days post onset of compound treatment by HPLC method; type: functional; conditions: Lathyrus oleraceus; method in brief: as §1
Root [23] = assay: Induction of ADH protein enzyme expression in Pisum sativum (pea) roots at 1 mM added to nutrient medium measured 5 to 15 days post onset of compound treatment by immunoblot; type: functional; conditions: Lathyrus oleraceus
Method in brief: (§4)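 Pea (Pisum sativum cv. Snap Sugar Boys) plants were grown in nutrient solution. At 12 days old, 1 mM phenolic acid was added to the solution. The solution was replaced every 3 days and kept at pH 6–7. Samples were collected at 0, 1, 3, 7, 10 and 15 days. Untreated plants were controls. One-way ANOVA with Fisher test, p < 0.05.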

Root [24] = assay: Induction of PDC protein expression in Pisum sativum (pea) roots at 1 mM added to nutrient medium measured 5 to 15 days post onset of compound treatment by immunoblot; type: functional; conditions: Lathyrus oleraceus; method in brief: as §4
Root [25] = assay: Drug level in Pisum sativum (pea) roots at 1 mM added to nutrient medium measured 5 to 15 days post onset of compound treatment by HPLC method; type: ADME; conditions: lathyrus oleraceus, 1000 µM; method in brief: as §4
Leaf [26] = assay: Increase in quinate content in Pisum sativum (pea) leaves at 1 mM added to nutrient medium measured 5 to 15 days post onset of compound treatment by ion chromatography; type: functional; conditions: Lathyrus oleraceus; method in brief: as §4
Pisum sativum [27] = assay: Growth inhibition in Pisum sativum (pea) assessed as shoot growth arrest at 1 mM added to nutrient medium measured within 10 days post onset of compound treatment; type: functional, organism-based; conditions: Lathyrus oleraceus; method in brief: as §4
Root [28] = assay: Effect on sucrose content in Pisum sativum (pea) roots at 1 mM added to nutrient medium measured 5 to 15 days post onset of compound treatment by capillary electrophoresis method; type: functional; conditions: Lathyrus oleraceus; method in brief: as §4
Leaf [29] = assay: Increase in starch content in Pisum sativum (pea) leaves at 1 mM added to nutrient medium measured 5 to 15 days post onset of compound treatment by capillary electrophoresis method; type: functional; conditions: Lathyrus oleraceus; method in brief: as §4
Root [30] = assay: Effect on starch content in Pisum sativum (pea) roots at 1 mM added to nutrient medium measured 5 to 15 days post onset of compound treatment by capillary electrophoresis method; type: functional; conditions: Lathyrus oleraceus; method in brief: as §4
Leaf [31] = assay: Drug level in Pisum sativum (pea) leaves at 1 mM added to nutrient medium measured 5 to 15 days post onset of compound treatment by HPLC method; type: ADME; conditions: lathyrus oleraceus, 1000 µM; method in brief: as §4
Pisum sativum [32] = assay: Growth inhibition in Pisum sativum (pea) assessed as root elongation arrest at 1 mM added to nutrient medium measured within 1 day post onset of compound treatment; type: functional, organism-based; conditions: Lathyrus oleraceus; method in brief: as §4
Root [33] = assay: Reduction in PAL activity in Pisum sativum (pea) roots at 1 MM added to nutrient medium measured 7 days post onset of compound treatment; type: functional; design: dose or concentration left out as unconfirmed; conditions: Lathyrus oleraceus; method in brief: as §4
Root [34] = assay: Increase in lignin content in Pisum sativum (pea) roots at 1 mM added to nutrient medium measured 5 to 15 days post onset of compound treatment; type: functional; conditions: Lathyrus oleraceus; method in brief: as §4

CCc1cnc(C2=NC(C)(C(C)C)C(=O)N2)c(C(=O)O)c1 (centres undefined)
inactive: Activity (Root [1])
active: Activity (Root [2]) | Activity (Root [3]) | Activity (Root [4]) | growth inhibition (GI) (Pisum sativum [5]) | Activity (Leaf [6]) | Activity (Leaf [7]) | Activity (Leaf [8]) | Activity (Root [9]) | Activity (Leaf [10]) | Activity (Root [11]) | Activity (Root [12])

COc1nc(C)nc(NC(=O)NS(=O)(=O)c2ccccc2Cl)n1
active: Activity (Leaf [13]) | Activity (Root [14]) | Activity (Root [15]) | Activity (Root [16]) | Activity (Root [17]) | Activity (Leaf [18]) | Activity (Leaf [19]) | growth inhibition (GI) (Pisum sativum [20]) | Activity (Root [21]) | Activity (Leaf [22])

O=C(O)/C=C/c1ccc(O)cc1 [COUMARIC ACID]
active: Activity (Root [23]) | Activity (Root [24]) | Activity (Leaf [26]) | Activity (Pisum sativum [27]) | Activity (Leaf [29]) | Activity (Pisum sativum [32])
Active: Drug uptake (Root [25]) | Drug uptake (Leaf [31])
inactive: Activity (Root [28]) | Activity (Root [30])

COc1cc(/C=C/C(=O)O)ccc1O [FERULATE]
Active: Drug uptake (Root [25]) | Drug uptake (Leaf [31])
active: Activity (Root [23]) | Activity (Root [24]) | Activity (Leaf [26]) | Activity (Pisum sativum [27]) | Activity (Root [33]) | Activity (Leaf [29]) | Activity (Root [34]) | Activity (Pisum sativum [32])
inactive: Activity (Root [28]) | Activity (Root [30])
